According to article PMC5075014 (Medicinal Chemistry Research, 2016):

Test system: MCF-7 (human breast cancer) cell line
Experiment: WST-1 assay, anticancer activity, breast cancer MCF-7
Assay type: cell-based
Conditions: MCF-7 cell line
How it was run: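 Cells were grown at 37 °C under 5 % CO2 and seeded at 1 × 10^4 cells/well in DMEM with 10 % FCS, streptomycin and penicillin. They were exposed to the test compound at 0–100 μg/mL for 72 h, then given WST-1 for 1 h. Absorbance was read at 450 nm against a background control, with a 600 nm reference. Values are means of at least two independent experiments run in triplicate.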

CN(C)CCCN1c2ccccc2Sc2cccnc21 [Prothipendyl, 10-dimethylaminopropyl-1-azaphenothiazine]
times less active than the most active diazaphenothiazines: 5-6 times
